From PubChem BioAssay
KCNK3 inh – human KCNK3 channel inhibition, primary screen. O14649. CHO-KCNK3 thallium flux, FluxOR fluorescence; hits give low values. B-score at 10 µM. hit rate 0.84% among 340,000. AID 602410;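 active means B-score under library mean minus 4 SD, starting fluorescence ratio at most library mean plus 5 SD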;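 further: more negative B-score means stronger inhibition of thallium flux through KCNK3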
KCNQ1 pot – potentiators or activators of human KCNQ1 potassium channel; hit rate 0.35% among 310,000; P51787; CHO-K1 KCNQ1, thallium flux FluxOR fluorescence; hits give high values; B-score at 10 µM;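 active means fluorescence ratio B-score, a plate-corrected score, at least three library SD, with initial intensity B-score within 5 SD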
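Assay system: CHO-K1 cells stably expressing KCNQ1. Medium: assay buffer for compound exposure, DMSO matched across wells. Timing: 37 °C overnight plating, 90-min dark dye load, 20-min compound pretreatment. Signal: kinetic FluxOR fluorescence, 10 s baseline plus 110 s post-stimulus.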
KCNQ1 block – human KCNQ1 channel inhibition. P51787. CHO-K1 KCNQ1, FluxOR thallium flux fluorescence; hits give high values. B-score at 10 µM. hit rate 1.3% among 310,000;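 active means compounds whose thallium flux B-score, printed positive for inhibition, exceeds three library SD while starting fluorescence stays within three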;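 further: channel opened by potassium depolarization with thallium stimulus after 20 min compound exposure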
KCNK9 block – inhibitors of human KCNK9 two-pore domain potassium channel. Q9NPC2. HEK293 KCNK9, FluxOR thallium flux fluorescence; hits give low values. B-score at 10 µM. hit rate 1.2% among 310,000. AID 488922;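 active means ratio B-score over 3 SD below the library mean, with starting fluorescence within 5 SD of its mean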;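 further: negative B-score means less thallium flux so channel inhibition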
Target sequence (Q9NPC2 whole entry, looked up, the tested form may be a part): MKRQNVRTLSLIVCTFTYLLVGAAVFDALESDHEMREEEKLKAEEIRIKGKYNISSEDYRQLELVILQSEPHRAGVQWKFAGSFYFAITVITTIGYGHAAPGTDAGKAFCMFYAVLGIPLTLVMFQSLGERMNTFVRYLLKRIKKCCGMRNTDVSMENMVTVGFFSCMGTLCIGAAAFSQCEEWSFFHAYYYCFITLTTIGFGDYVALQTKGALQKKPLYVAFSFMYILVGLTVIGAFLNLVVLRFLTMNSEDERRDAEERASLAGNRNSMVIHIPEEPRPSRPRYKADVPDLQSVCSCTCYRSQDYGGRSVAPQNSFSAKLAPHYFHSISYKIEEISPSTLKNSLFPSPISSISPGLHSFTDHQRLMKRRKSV
hERG protect – shields human hERG channel from block by proarrhythmic agents; hit rate 0.51% among 310,000; CHO-hERG, FluxOR thallium flux, dofetilide IC70 present; activation (rescue from dofetilide block), less the hit threshold, % at 10 µM;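 active means activation above the mean of controls blocked by dofetilide plus 5 SD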;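 further: thallium influx through hERG after potassium depolarization seen as dye fluorescence rise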
Kir21 block – blocks the mouse Kir2.1 inward-rectifier potassium channel; P35561; HEK293-Kir2.1, FluxOR thallium flux fluorescence; hits give low values; B-score at 10 µM; hit rate 0.85% among 310,000; AID 1672;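 active means fluorescence ratio B-score at or below minus 3 SD of library scores, with starting-brightness B-score within 2 SD, cut at about -4.2 in these data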;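 further: channel flux triggered by added potassium and thallium sulfate stimulus; B-score of peak minus minimum fluorescence over baseline after thallium stimulus; more negative B-score means stronger Kir2.1 block with less thallium influx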
KCNK3 inh conf – confirmation of human KCNK3 two-pore domain potassium channel inhibitors. shares compounds with KCNK3 inh. CHO-KCNK3 thallium flux, FluxOR fluorescence; 0% buffer, 100% carvedilol maximal block. ratio percent of control, % at 10 µM. hit rate 99% among 2,400. AID 651638;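 active means ratio percent of control, averaged over triplicates, above buffer control mean plus 5 SD, cut at about 64% in these data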;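 further: ratio is the fluorescence rise from min to max over baseline after thallium stimulus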
KCNK3 noninduced – KCNK3 inhibitor counter-screen hit in non-induced cells | shares compounds with KCNK3 inh | hit rate 40% among 2,400 | thallium flux ratio (lower = more inhibition) at 10 µM | non-induced KCNK3 parental cells, FluxOR thallium flux; hits give low values;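 active means thallium flux ratio, averaged over three wells, more than 5 SD below the buffer control mean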;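 further: host cells are CHO cells without KCNK3 induction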
Hits are given with their value; i = inactive; nt = no result given. Hits are enriched below; roughly 3.8% of the tested compounds scored in any of these assays.

SMILES	KCNK3 inh	KCNQ1 pot	KCNQ1 block	KCNK9 block	hERG protect	Kir21 block	KCNK3 inh conf	KCNK3 noninduced
CCCCn1c(N)c(-c2nc3ccccc3s2)c2c([N+](=O)[O-])nn(CC)c(=O)c21	-11	i	i	i	i	i	122	0.13
Cc1cc(C)c2nc(N3CCCC(C(=O)NCCCN4CCOCC4)C3)sc2c1 (stereo not given)	i	i	i	i	i	i	nt	nt
Cc1c(N=Nc2c(-c3ccc([N+](=O)[O-])cc3)[nH]n(C(N)=S)c2=O)cccc1[N+](=O)[O-]	i	nt	nt	nt	nt	nt	nt	nt
O=C(Cn1cnc([N+](=O)[O-])n1)c1ccc(O)c(O)c1	-9.2	i	i	-8	i	i	79	i
CCCN1C(=O)/C(=C/c2cc(C)n(C)c2C)SC1=Nc1ccc(OC)cc1	-11	i	i	i	i	i	101	0.15
Cc1sc2nc(C3CC3)nc(N3CCN(C(=O)c4ccc(Cl)cc4)CC3)c2c1C	-12.9	i	6	i	i	i	96.3	0.154
CC(=O)c1ccccc1NS(=O)(=O)c1cccc2nsnc12	i	i	i	i	i	i	nt	nt
Cc1cc(C)c2c(=O)n(CC(=O)NCCCN3CCOCC3)sc2n1	i	i	i	i	i	i	nt	nt
CCOc1ccc(NC(=O)C2CCN(S(C)(=O)=O)CC2)cc1	-9.3	i	i	i	i	i	97	i
O=C(Nc1cccc(O)c1)c1cccc(NC(=O)c2cccs2)c1	-13	i	i	-8	i	i	110	i
Cc1nn(C(C)(C)C)c(OC(=O)c2cccs2)c1S(=O)(=O)c1ccccc1	-10	i	i	i	i	i	117	0.15
COc1ccc(NC(=O)COc2cccc3c2OC(C)(C)C3)cc1OC	i	nt	nt	nt	nt	nt	nt	nt
Clc1ccc2c(c1)-c1[nH]ncc1CS2	i	i	i	i	i	i	nt	nt
CC(=O)Nc1cccc(NC(=O)CSc2nccn2Cc2ccccc2)c1	i	i	i	i	i	i	nt	nt
COc1ccc(-c2coc(CCC(=O)N3CCN(c4cc(C)ccc4C)CC3)n2)cc1	i	nt	nt	nt	nt	nt	nt	nt
Cc1cc(C)cc(NC(=O)CCn2ccnc2)c1	i	i	i	i	i	i	nt	nt
S=c1[nH]c2ccc(Cl)cc2[nH]1	i	i	i	i	i	i	nt	nt
O=C(COn1nnc2ccc(S(=O)(=O)N3CCOCC3)cc21)Nc1c(F)c(F)c(F)c(F)c1F	-8.81	i	i	-7.44	i	i	87.0	i
CCCCN(CCCC)CC(O)CN(c1cc([N+](=O)[O-])ccc1OC)S(=O)(=O)c1ccccc1 (stereo not given)	i	i	i	i	i	i	nt	nt
CN1C(=O)/C(=C/c2ccc(O)c([N+](=O)[O-])c2)N(C)C1=S	i	i	i	i	i	i	nt	nt
CCOC(=O)C/C(C)=N/NC(=O)CNc1cccc(Cl)c1C	i	i	i	i	i	i	nt	nt
COc1ccc(C(=O)COC(=O)C2CCN(c3ccc(C(F)(F)F)cn3)CC2)c(OC)c1	i	nt	nt	nt	nt	nt	nt	nt
O=C(Nc1cccc(NC(=O)c2cccnc2)c1)c1ccccc1	-9.07	i	i	i	i	i	96.3	i
CC(C)(C)N1CC(COc2ccccc2)OC1=O (stereo not given)	i	i	i	i	i	i	nt	nt
COc1ccccc1C(=O)Nc1c(C(=O)N(CCN(C)C)Cc2ccco2)oc2ccccc12	-11	i	i	i	i	i	125	0.14
SMILES	KCNK3 inh	KCNQ1 pot	KCNQ1 block	KCNK9 block	hERG protect	Kir21 block	KCNK3 inh conf	KCNK3 noninduced
Cc1cc(N2C3CCC2CC(O)(c2ccc(F)cc2)C3)nc(-c2ccccc2)n1 (stereo not given)	-10	i	i	i	i	i	101	0.15
CN1C(=O)/C(=C/c2ccc(-c3ccccc3[N+](=O)[O-])o2)SC1=Nc1ccc(Cl)c(C(=O)O)c1	i	i	i	i	i	i	nt	nt
Cc1ncc(CO)c(/C=N/NC(=O)c2ccc(O)cc2)c1O	i	i	i	i	i	i	nt	nt
COc1cc(NS(=O)(=O)c2ccc(OC)c(C)c2C)c(OC)cc1Cl	i	i	i	i	i	i	nt	nt
O=C(CNc1cccc(S(=O)(=O)N2CCCC2)c1)Nc1ccc(C(F)(F)F)cc1	i	i	i	i	i	i	nt	nt
COc1cc(-n2c(C)nc3cccnc32)c(Cl)cc1C(=O)O	i	i	i	i	i	i	nt	nt
CCOc1cc(/C=N/NC(=O)C(O)(c2ccccc2)c2ccccc2)ccc1OC(=O)c1ccco1	-8.8	i	i	i	i	i	82.7	i
CCOc1nc(SCCOc2ccccc2)nc(N(C)C)n1	-9.64	i	i	i	i	i	98.3	i
Cc1ccc(OCn2c(=O)sc3ccccc32)cc1	-10.7	i	i	i	i	i	111.7	i
CCOP(=O)(OCC)c1nc(-c2ccc(C)cc2)oc1N1CCOCC1	i	i	i	i	i	i	nt	nt
Cc1nc2c3cc(F)ccc3n(Cc3ccccc3)c2s1	i	i	i	i	i	i	nt	nt
CNc1c(NS(=O)(=O)c2ccc(C3CCCCC3)cc2)c(=O)oc2ccccc12	-9.4	i	i	i	i	i	87.0	i
COc1ccc(/C=N/NC(=O)c2cccs2)c2ccccc12	-11.4	i	i	i	i	i	114.7	0.152
COc1cccc(CN2CCN(C(=O)c3cccc4ccccc34)CC2)c1	i	i	i	i	i	i	nt	nt
Cc1noc(C)c1COc1cccc(C(=O)OCCOc2ccc(F)cc2)c1	-14.3	i	i	i	i	i	116.0	i
O=C(O)CSc1nnc(SCc2cccc3ccccc23)s1	i	i	i	i	i	i	nt	nt
COC1(OC)C(/C=C/c2ccc(C)cc2)C(C#N)(C#N)C1(OC)OC (stereo not given)	-10.4	i	i	i	i	i	133.3	0.145
COc1ccccc1OCCSc1nc2ccccc2n1CCC(=O)O	i	i	i	i	i	i	nt	nt
Cc1cc(C)cc(NC(=S)Nc2ccc(Cl)c(Cl)c2)c1	-13.6	i	12	i	i	i	145.7	0.107
Cc1ccc(CNC(=O)C2CCCN2C(=O)Nc2ccc(F)cc2)cc1 (stereo not given)	i	i	i	i	i	i	nt	nt
O=C(NCCc1ccccc1)c1ccc2c(=O)[nH]c3c(C(=O)NCC4CCCO4)sc(=S)n3c2c1 (stereo not given)	-11.9	i	8	i	i	i	118.3	i
Cc1ccc(OCCOC(=O)c2c(-c3ccccc3)noc2C)cc1	-8.8	i	i	-6.7	i	i	101	i
COc1ccc(C(=O)C2CCCN(S(=O)(=O)c3ccc(C(C)=O)cc3)C2)c(C)c1 (stereo not given)	-10.1	i	i	i	i	i	119.7	0.153
